The source of these data is ChEMBL document CHEMBL3351949, “Substituted dithiazole piperazine benzamides as novel amyloid beta peptide reducing agents” (Bioorg Med Chem Lett, 2014).

The target in data set [1] is Amyloid-beta precursor protein (Homo sapiens) (UniProt P05067). The data set is described as follows: Reduction in wild type APP751 (unknown origin) expressed in CHO cells at 1 uM after 48 hrs by immunoblotting method. Type of data set: cell-based. Put shortly: (§1)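 CHO cells stably expressing APP751wt (7WD10) treated 48 h, duplicate wells, DMSO as control. Conditioned medium centrifuged and immunoprecipitated overnight with Ab9 (Aβ 1–16). Aβ detected by SDS-PAGE immunoblot with 6E10/82E1 and ECL, signals quantified by densitometry. Dose-response n=4; ANOVA with Dunnett's post-hoc test.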
Amyloid-beta precursor protein (Homo sapiens), sequence (P05067 whole entry): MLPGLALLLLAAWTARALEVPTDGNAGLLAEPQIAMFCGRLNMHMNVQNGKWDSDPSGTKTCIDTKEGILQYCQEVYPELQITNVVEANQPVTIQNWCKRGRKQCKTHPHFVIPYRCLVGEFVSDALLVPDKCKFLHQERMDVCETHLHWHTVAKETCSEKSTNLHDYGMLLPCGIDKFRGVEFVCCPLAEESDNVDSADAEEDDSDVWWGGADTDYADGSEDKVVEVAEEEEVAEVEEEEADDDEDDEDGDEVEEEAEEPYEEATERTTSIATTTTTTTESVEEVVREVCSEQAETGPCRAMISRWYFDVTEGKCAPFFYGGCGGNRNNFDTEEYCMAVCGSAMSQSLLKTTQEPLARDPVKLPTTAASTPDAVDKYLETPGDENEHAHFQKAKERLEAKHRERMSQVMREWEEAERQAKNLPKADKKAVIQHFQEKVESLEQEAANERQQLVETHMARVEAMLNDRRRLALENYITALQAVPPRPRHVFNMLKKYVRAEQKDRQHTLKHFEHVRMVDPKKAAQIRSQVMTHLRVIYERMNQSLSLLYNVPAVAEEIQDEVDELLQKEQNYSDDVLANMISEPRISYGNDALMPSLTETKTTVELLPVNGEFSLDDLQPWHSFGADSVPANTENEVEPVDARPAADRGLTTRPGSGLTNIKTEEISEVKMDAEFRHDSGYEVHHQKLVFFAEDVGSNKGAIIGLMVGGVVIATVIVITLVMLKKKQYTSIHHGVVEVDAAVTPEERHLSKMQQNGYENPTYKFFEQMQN
A general note: In western blotting, separated proteins are transferred to a membrane and probed.

Another data set deals with N2a. The data set is described as follows: Reduction in […] APP695 Sweden mutant (unknown origin) expressed in N2a cells by immunoblotting method. The following applies: Homo sapiens. Type of data set: cell-based. The essentials:
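Neuro-2a cells stably expressing APP695swe treated at 1.0 μM. Aβ immunoprecipitated from conditioned medium with Ab9 antibody (Aβ 1–16) and detected by immunoblot with 6E10/82E1 mixture.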

Data set [2] has as its target Amyloid-beta precursor protein (Homo sapiens) (UniProt P05067). The data set is described as follows: Reduction in wild type APP751 (unknown origin) expressed in CHO cells at 500 nM after 48 hrs by immunoblotting method relative to untreated control. Type of data set: cell-based. Put shortly: as §1
Data set [3] has the same target. The data set is described as follows: Reduction in wild type APP751 (unknown origin) expressed in CHO cells at 1 uM after 48 hrs by immunoblotting method relative to untreated control. In kind it is cell-based. Put shortly: as §1
Data set [4] has the same target. Description: Reduction in wild type APP751 (unknown origin) expressed in CHO cells at 10 uM after 48 hrs by immunoblotting method relative to untreated control. In kind it is cell-based. Put shortly: as §1
For data set [5] the target is unchanged. The data set is described as follows: Reduction in wild type APP751 (unknown origin) expressed in CHO cells at 50 nM after 48 hrs by immunoblotting method relative to untreated control. Type of data set: cell-based. The essentials:
as §1

The target is the same in data set [6]. Description: Reduction in wild type APP751 (unknown origin) expressed in CHO cells at 100 nM after 48 hrs by immunoblotting method relative to untreated control. In kind it is cell-based. Put shortly:
as §1

Data set [7] shares this target. Description: Reduction in wild type APP751 (unknown origin) expressed in CHO cells assessed as increase in c-terminal fragments at 50 nM to 10 uM after 48 hrs by immunoblotting method relative to untreated control. Type of data set: cell-based. Put shortly:
(§2)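 7WD10 CHO cells (APP751wt) treated 48 h versus DMSO controls. Cells lysed in buffer with protease inhibitors. Full-length APP and C-terminal fragments detected with CT15 antibody by SDS-PAGE immunoblot and ECL, quantified by densitometry. n=4; ANOVA with Dunnett's test.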

The target is the same in data set [8]. Description: Reduction in wild type APP751 (unknown origin) expressed in CHO cells assessed as increase in secreted APPalpha at 50 nM to 10 uM after 48 hrs by immunoblotting method relative to untreated control. In kind it is cell-based. The essentials:
(§3)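 48 h treatment of APP751wt-expressing CHO (7WD10) cells, DMSO control. Conditioned medium immunoblotted for sAPPα (6E10), sAPPβ (anti-sAPPβ-wt rabbit IgG) and total sAPP (63G). Detection by ECL, densitometric quantification.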

The target is the same in data set [9]. The data set is described as follows: Reduction in wild type APP751 (unknown origin) expressed in CHO cells assessed as increase in secreted APPbeta at 50 nM to 10 uM after 48 hrs by immunoblotting method relative to untreated control. In kind it is cell-based. Put shortly: as §3
Data set [10] has the same target. The data set is described as follows: Reduction in wild type APP751 (unknown origin) expressed in CHO cells assessed as increase in secreted APPalpha at 50 nM to 10 uM after 48 hrs by immunoblotting method. Further details: scale not given: the % may be the effect or the level left. Type of data set: cell-based. The essentials:
as §3

Data set [11] has the same target. Description: Reduction in wild type APP751 (unknown origin) expressed in CHO cells assessed as increase in full length APP level at 50 nM to 10 uM after 48 hrs by immunoblotting method. Type of data set: cell-based. Put shortly:
as §2

For data set [12] the target is unchanged. Description: Reduction in wild type APP751 (unknown origin) expressed in CHO cells assessed as increase in alpha c-terminal fragments at 50 nM to 10 uM after 48 hrs by immunoblotting method relative to untreated control. Type of data set: cell-based. Put shortly:
as §2

For data set [13] the target is unchanged. Description: Reduction in wild type APP751 (unknown origin) expressed in CHO cells assessed as increase in alpha c-terminal fragments at 50 nM to 10 uM after 48 hrs by immunoblotting method. The arrangement: scale not given: the % may be the effect or the level left. In kind it is cell-based. Put shortly: as §2
The target is the same in data set [14]. Description: Reduction in wild type APP751 (unknown origin) expressed in CHO cells assessed as increase in beta c-terminal fragments at 50 nM to 10 uM after 48 hrs by immunoblotting method. In kind it is cell-based. Put shortly:
as §2

For data set [15], the system named is CHO. The data set is described as follows: Toxicity against CHO cells assessed as induction of cell death up to 1 uM by LDH release assay. In kind it is cell-based, Cricetulus griseus. The following applies: chinese hamster. Put shortly: (§4)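 Cytotoxicity in CHO cells measured by lactate dehydrogenase release and by MTT reduction. n=4 per group; ANOVA followed by Dunnett's post-hoc test.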

Data set [16] concerns CHO. The data set is described as follows: Toxicity against CHO cells assessed as induction of cell death up to 1 uM by MTT assay. In kind it is cell-based, Cricetulus griseus. The conditions noted are these: chinese hamster. The essentials:
as §4
Background: Tetrazolium dyes change colour on reduction, which living cells bring about.

Data set [17] relates to CHO. Description: Toxicity against CHO cells assessed as induction of cell death at 10 uM by LDH release assay. Type of data set: cell-based, Cricetulus griseus. The following applies: chinese hamster. The essentials:
as §4

Data set [18] concerns CHO. The data set is described as follows: Toxicity against CHO cells assessed as induction of cell death at 10 uM by MTT assay. In kind it is cell-based, Cricetulus griseus. The following applies: chinese hamster. The essentials: as §4
For a further data set, the system named is Mus musculus. The data set is described as follows: Reduction in amyloid plaque numbers in APP/PS1 double transgenic APdeltaE9 mouse 0.5 mg/kg, ip dosed daily for 60 days starting from 4 to 6 months of age. In kind it is functional. The following applies: 1440 h, route intraperitoneal. Put shortly:
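APP/PS1 double transgenic (APΔE9) mice dosed i.p. daily, 0.5 mg/kg body wt., from 4- to 6-months of age for 60 days. Amyloid plaque numbers counted in brain sections (cortex and hippocampus) versus vehicle-treated mice.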

A short description of data set [19]: Drug level in brain of APP/PS1 double transgenic APdeltaE9 mouse 4 mg/kg, iv measured after 10 mins. In kind it is ADME, organism-based. Further details: dose 4 mg/kg, route intravenous. The conditions noted are these: read-out: Drug uptake. Put shortly:
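Mice given 4 mg/kg by intravenous injection; compound level measured in brain over time after dosing (about 10–20 min window).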

Data set [20] can be described thus: Half life in brain of APP/PS1 double transgenic APdeltaE9 mouse 4 mg/kg, iv. In kind it is ADME, organism-based. Further details: dose 4 mg/kg, route intravenous.

Active and inactive are the calls of the source.

By inhibition is commonly meant the drop in the measured response relative to a control, in per cent. By inhibition in vivo is commonly meant the share of the control response that was lost under treatment. Broadly, the half-life is the time needed for the level to fall by half in the phase considered. In the case of `NC(=O)c1ccc(N2CCN(c3nc(-c4cccc(O)c4)cs3)CC2)c(Nc2nc(-c3cccc(O)c3)cs2)c1`, the inhibition result (in [1]; in the data set on N2a) was “Active” each time. Besides, the inhibition is 31% in data set [2]; 54% in data set [3]; 63% in data set [4]; 21% in [5]; 20% in [6]; “Dose-dependent effect” in data set [7]. Moreover, the inhibition result in data set [8], in data set [11] and in data set [12] was “Dose-dependent effect” in each case. For the same molecule, the inhibition result in [9] and in [14] was “inactive” throughout. Also, the Activity in data set [10] is 40%; in data set [13], 80%; in the data set on CHO [15] it was “Non-toxic”; with CHO [16] it was “Non-toxic”; in the data set on CHO [17], “Toxic”; with CHO [18] it was “Toxic”. This molecule yielded an inhibition in vivo at 0.5 mg/kg with Mus musculus of 39%. In data set [19], the concentration at 10 min stood at 40 ng/mL. The molecule further registered a half-life in [20] of 6.7 min.
